Measured values of several laboratories.
Compare with care: the assays were run in different laboratories.
BRAF V600E: Serine/threonine-protein kinase B-raf (BRAF, Homo sapiens, UniProt P15056, V600E)
BRAF: Serine/threonine-protein kinase B-raf (BRAF, Homo sapiens, UniProt P15056)

| Structure (SMILES) | target | assay | setting | quantity | value |
| --- | --- | --- | --- | --- | --- |
| COc1ccc(-c2csc(NN=C(CS(=O)(=O)c3ccccc3)c3ccc(F)cc3)n2)cc1 | BRAF V600E | enzyme activity, inhibitor, ATP luminescence | 0.1 µM | inhibition | 51% |
| Cc1cc(NC(=O)c2cccc3cc(-c4cccc5[nH]nc(N)c45)ccc23)ccc1F | BRAF | enzyme activity, inhibitor | 0.1 µM | activity vs control | 99% |
| CNC(=O)Nc1ccc2c(c1)[C@@]1(CC2)OC(=O)N(CC(=O)N(Cc2ccc(F)cc2)[C@@H](C)C(F)(F)F)C1=O | BRAF V600E | cell-free assay, competition with immobilised ligand | 1 µM | remaining binding | 96% |
| Nc1ncnc2occ(-c3ccc(NC(=O)Nc4cc(C(F)(F)F)ccc4F)cc3)c12 | BRAF | cell-free assay | 20 µM | remaining signal | 0.8% |
| C[C@@H]1CCN(C(=O)CC#N)C[C@@H]1N(C)c1ncnc2[nH]ccc12 | BRAF | cell-free assay | 0.5 µM | remaining signal | 93.7% |
| Cc1ccc(C(CS(=O)(=O)c2ccccc2)=NNc2nc(C)c(N=Nc3ccccc3)s2)cc1 | BRAF V600E | enzyme activity, inhibitor, ATP luminescence | 1 µM | inhibition | 63% |
| COc1ccc2c(c1)O[C@@H](c1ccc(OC)c(OC)c1)C[C@H]2NC(=O)C1(c2ccc3c(c2)OC(F)(F)O3)CC1 | BRAF | cell-free assay, competition with immobilised ligand | 1 µM | remaining binding | 100% |
| Cc1ccc(C(CS(=O)(=O)c2ccccc2)=NNc2nc(-c3ccc(OCCCCOc4ccc(-c5csc(NN=C(CS(=O)(=O)c6ccccc6)c6ccc(C)cc6)n5)cc4)cc3)cs2)cc1 | BRAF V600E | enzyme activity, inhibitor, ATP luminescence | 1 µM | inhibition | 84% |
| CN(c1nccc(-c2cnn3ncccc23)n1)C1CC1 | BRAF | binding | 1 µM | remaining binding | 100% |
| CC(C)(C)c1nc(-c2cccc(NS(=O)(=O)c3c(F)cccc3F)c2F)c(-c2ccnc(N)n2)s1 | BRAF V600E | enzyme activity, inhibitor, ATP luminescence | 1 µM | inhibition | 81% |
| CC(C)(C)c1nc2c(s1)c1nc(N)ncc1c1ccc(NS(=O)(=O)c3c(F)cccc3F)c(F)c12 | BRAF | enzyme activity, inhibitor, radiometric | 1 µM | remaining activity | 27% |
| NC(=S)NN=C(CS(=O)(=O)c1ccccc1)c1ccc(F)cc1 | BRAF V600E | enzyme activity, inhibitor, ATP luminescence | 10 nM | inhibition | 34% |
| O=C1NC(c2ccccn2)Sc2ccccc21 (centres unmarked) | BRAF V600E | cell-free assay, competition with immobilised ligand | 1 µM | remaining binding | 94% |
| CC(C)(O)[C@H]1CC[C@H](Nc2ccc3ncc(-c4cccc(C(F)(F)F)c4)n3n2)CC1 | BRAF | enzyme activity, inhibitor | 1 µM | remaining activity | 93.8% |
| O=C(Nc1cnc(Oc2ccc(F)cc2)nc1)N1CCc2ncccc2[C@@H]1c1ccc(F)cc1 | BRAF V600E | cell-free assay, competition with immobilised ligand | 1 µM | remaining binding | 83% |
| C[S+]([O-])c1ccc(-c2nc(-c3ccncc3)c(-c3ccc(F)cc3)[nH]2)cc1 (centres unmarked) | BRAF | cell-free assay | 0.5 µM | remaining signal | 78.8% |
| CCCCN(CCCC)C(=O)CN1C[C@H](c2cc(OC)c3c(c2)OCO3)[C@@H](C(=O)O)[C@@H]1CC(C)(C)CCC | BRAF V600E | cell-free assay, competition with immobilised ligand | 1 µM | remaining binding | 89.1% |
| Cc1ccc(C(=O)NCc2ccsc2)cc1C#Cc1cn(C(C)C)c2ncnc(N)c12 | BRAF V600E | enzyme activity, inhibitor | 1 µM | activity vs control | 9% |
| Cc1ccc(C(CS(=O)(=O)c2ccccc2)=NNC2=NC(=O)C(=NNc3ccc([N+](=O)[O-])cc3)S2)cc1 | BRAF V600E | enzyme activity, inhibitor, ATP luminescence | 10 nM | inhibition | 31% |
| Cc1nc(C2CCN(C(=O)c3ccc(OC(F)(F)F)cc3N)CC2)c2ncc(N3CCN(C)CC3)cc2n1 | BRAF | cell-free assay, competition with immobilised ligand | 1 µM | remaining binding | 100% |
